Source: ChEMBL document CHEMBL3286095, “Synthesis and antiparasitic activity of new bis-arylimidamides: DB766 analogs modified in the terminal groups” (Eur J Med Chem, 2014)

How the values were obtained:
[1] = Selectivity index, ratio of IC50 for rat L6 cells to IC50 for Leishmania amazonensis; assay type: toxicity, cell-based; details: read-out: Ratio IC50
Method in brief: (§1)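 SI is the IC50 in cultured L6 rat myoblasts (3-day drug exposure, Alamar blue viability) divided by the parasite IC50. Parasite assays used serial dilutions at 37°C. T. cruzi: intracellular, 4 days, β-galactosidase read-out with CPRG. T. b. rhodesiense: axenic, 3 days, Alamar blue. P. falciparum: 3 days, hypoxanthine incorporation. L. amazonensis: intracellular.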

[2] = test system: Trypanosoma brucei rhodesiense; experiment: Antiparasitic activity against Trypanosoma brucei rhodesiense STIB900 trypomastigotes after 3 days by Alamar blue assay; assay type: functional, organism-based; details: STIB900, 72 h
Method in brief: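 Axenic trypomastigote bloodstream forms, strain STIB900, exposed to serial drug dilutions for 3 days at 37°C. Viability read by Alamar blue.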

[3] = Selectivity index, ratio of IC50 for rat L6 cells to IC50 for Trypanosoma brucei rhodesiense STIB900 trypomastigotes; assay type: toxicity, cell-based; details: read-out: Ratio IC50; method in brief: as §1
[4] = test system: Plasmodium falciparum; experiment: Antiparasitic activity against chloroquine-resistant Plasmodium falciparum K1 after 3 days by [3H]-hypoxanthine incorporation assay; assay type: functional, organism-based
Method in brief: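 Erythrocytic-stage parasites exposed to serial drug dilutions at 37°C for 3 days; viability read by tritium-labelled hypoxanthine incorporation.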

[5] = Selectivity index, ratio of IC50 for rat L6 cells to IC50 for chloroquine-resistant Plasmodium falciparum K1; assay type: toxicity, cell-based; details: read-out: Ratio IC50; method in brief: as §1
[6] = test system: Trypanosoma cruzi; experiment: Antiparasitic activity against Trypanosoma cruzi Tulahen LacZ/C4 amastigotes after 4 days by beta-galactosidase reporter gene assay; assay type: functional, organism-based; details: Tulahen LacZ/C4, 96 h
Method in brief: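 Intracellular amastigotes of strain Tulahen LacZ/C4 given serial drug dilutions for 4 days at 37°C. The endpoint is the β-galactosidase reporter, read as a colour change after adding CPRG substrate.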

[7] = Selectivity index, ratio of IC50 for rat L6 cells to IC50 for Trypanosoma cruzi Tulahen LacZ/C4 amastigotes; assay type: toxicity, cell-based; details: read-out: Ratio IC50; method in brief: as §1
[8] = test system: Trypanosoma cruzi; experiment: Ratio of benznidazole IC50 to compound IC50 for Trypanosoma cruzi Tulahen LacZ/C4 amastigotes; assay type: functional
[9] = test system: Plasmodium falciparum; experiment: Ratio of pentamidine IC50 to compound IC50 for chloroquine-resistant Plasmodium falciparum K1; assay type: functional
[10] = test system: L6; experiment: Cytotoxicity against rat L6 cells after 3 days by Alamar blue assay; assay type: cell-based; details: L6, 72 h
Method in brief: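 L6 rat myoblast cells cultured with compound for 3 days. Viability measured by Alamar blue.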

[11] = test system: Leishmania amazonensis; experiment: Antiparasitic activity against Leishmania amazonensis infected in CD-1 mouse macrophages after 72 hrs by spectrophotometric analysis; assay type: functional, organism-based

CC(C)Oc1cc(NC(=N)c2ccccn2)ccc1-c1ccc(-c2ccc(NC(=N)c3ccccn3)cc2OC(C)C)o1
selectivity ratio [1]: 34.5
IC50 [2]: 120 nM
selectivity ratio [3]: 25
IC50 [4]: 149 nM
selectivity ratio [5]: 20.1
IC50 [6]: 100 nM
selectivity ratio [7]: 30

CC(C)Oc1cc(NC(=N)c2ncccn2)ccc1-c1ccc(-c2ccc(NC(=N)c3ncccn3)cc2OC(C)C)o1.Cl
selectivity ratio [1]: 8.29
IC50 [2]: 32 nM
selectivity ratio [3]: 181
IC50 [4]: 8.5 nM
selectivity ratio [5]: 682
Ratio IC50 [8]: 9
Ratio IC50 [9]: 5
IC50 [10]: 5800 nM
IC50 [6]: 200 nM
selectivity ratio [7]: 29

CC(C)Oc1cc(NC(=N)c2cnccn2)ccc1-c1ccc(-c2ccc(NC(=N)c3cnccn3)cc2OC(C)C)o1
selectivity ratio [1]: 34.8
IC50 [2]: 8080 nM
selectivity ratio [3]: > 16
IC50 [4]: 552 nM
selectivity ratio [5]: > 234
IC50 [10]: > 129000 nM
IC50 [6]: 16000 nM
selectivity ratio [7]: > 8.1

CC(C)Oc1cc(NC(=N)c2cccnn2)ccc1-c1ccc(-c2ccc(NC(=N)c3cccnn3)cc2OC(C)C)o1
selectivity ratio [1]: 1.64
IC50 [2]: 1700 nM
selectivity ratio [3]: 1.06
IC50 [4]: 582 nM
selectivity ratio [5]: 3.09
IC50 [10]: 1800 nM
IC50 [6]: 1500 nM
selectivity ratio [7]: 1.2

CC(C)Oc1cc(NC(=N)c2ccc(Br)s2)ccc1-c1ccc(-c2ccc(NC(=N)c3ccc(Br)s3)cc2OC(C)C)o1
IC50 [2]: 17000 nM
selectivity ratio [3]: > 6.47
IC50 [4]: 914 nM
selectivity ratio [5]: > 120
IC50 [10]: > 110000 nM
IC50 [6]: > 110000 nM

CC(C)Oc1cc(NC(=N)c2cc(Br)cs2)ccc1-c1ccc(-c2ccc(NC(=N)c3cc(Br)cs3)cc2OC(C)C)o1
IC50 [2]: 43900 nM
selectivity ratio [3]: > 2.46
IC50 [4]: 992 nM
selectivity ratio [5]: > 109
IC50 [10]: > 108000 nM
IC50 [6]: > 108000 nM

Cc1csc(C(=N)Nc2ccc(-c3ccc(-c4ccc(NC(=N)c5nc(C)cs5)cc4OC(C)C)o3)c(OC(C)C)c2)n1
selectivity ratio [1]: > 12.2
IC50 [2]: 78600 nM
selectivity ratio [3]: > 1.55
IC50 [4]: 999 nM
selectivity ratio [5]: > 122
IC50 [10]: > 122000 nM
IC50 [6]: > 122000 nM
IC50 [11]: > 10000 nM

Cc1nc(C(=N)Nc2ccc(-c3ccc(-c4ccc(NC(=N)c5csc(C)n5)cc4OC(C)C)o3)c(OC(C)C)c2)cs1
selectivity ratio [1]: 27.6
IC50 [2]: 740 nM
selectivity ratio [3]: 6.36
IC50 [4]: 87 nM
selectivity ratio [5]: 54
IC50 [10]: 4700 nM
IC50 [6]: 2300 nM
selectivity ratio [7]: 2.04

CC(C)Oc1cc(NC(=N)c2csc(N)n2)ccc1-c1ccc(-c2ccc(NC(=N)c3csc(N)n3)cc2OC(C)C)o1
selectivity ratio [1]: 2.18
IC50 [2]: 357 nM
selectivity ratio [3]: 10.4
IC50 [4]: 39 nM
selectivity ratio [5]: 94.9
IC50 [10]: 3700 nM
IC50 [6]: 5600 nM
selectivity ratio [7]: 0.66

CNc1nc(C(=N)Nc2ccc(-c3ccc(-c4ccc(NC(=N)c5csc(NC)n5)cc4OC(C)C)o3)c(OC(C)C)c2)cs1
selectivity ratio [1]: 2.67
IC50 [2]: 92 nM
selectivity ratio [3]: 8.69
IC50 [4]: 31 nM
selectivity ratio [5]: 25.8
IC50 [10]: 800 nM
IC50 [6]: 2300 nM
selectivity ratio [7]: 0.35

CC(=O)Nc1nc(C(=N)Nc2ccc(-c3ccc(-c4ccc(NC(=N)c5csc(NC(C)=O)n5)cc4OC(C)C)o3)c(OC(C)C)c2)cs1.Cl
selectivity ratio [1]: 2.73
IC50 [2]: 12 nM
selectivity ratio [3]: 50
IC50 [4]: 9 nM
selectivity ratio [5]: 66.7
Ratio IC50 [9]: 5
IC50 [10]: 600 nM
IC50 [6]: 1600 nM
selectivity ratio [7]: 0.38

CC(=O)N(C)c1nc(C(=N)Nc2ccc(-c3ccc(-c4ccc(NC(=N)c5csc(N(C)C(C)=O)n5)cc4OC(C)C)o3)c(OC(C)C)c2)cs1
selectivity ratio [1]: 0.99
IC50 [2]: 78 nM
selectivity ratio [3]: 10.3
IC50 [4]: 35 nM
selectivity ratio [5]: 22.6
IC50 [10]: 800 nM
IC50 [6]: 3100 nM
selectivity ratio [7]: 0.26

CC(C)Oc1cc(NC(=N)c2ccc[nH]2)ccc1-c1ccc(-c2ccc(NC(=N)c3ccc[nH]3)cc2OC(C)C)o1
selectivity ratio [1]: 1.11
IC50 [2]: 115 nM
selectivity ratio [3]: 8.69
IC50 [4]: 25 nM
selectivity ratio [5]: 40
IC50 [10]: 1000 nM
IC50 [6]: 4100 nM
selectivity ratio [7]: 0.24

CC(C)Oc1cc(NC(=N)c2ncc[nH]2)ccc1-c1ccc(-c2ccc(NC(=N)c3ncc[nH]3)cc2OC(C)C)o1
selectivity ratio [1]: 4.32
IC50 [2]: 60 nM
selectivity ratio [3]: 26.7
IC50 [4]: 15 nM
selectivity ratio [5]: 107
IC50 [10]: 1600 nM
IC50 [6]: 600 nM
selectivity ratio [7]: 2.67

CC(C)Oc1cc(NC(=N)c2cn(C)cn2)ccc1-c1ccc(-c2ccc(NC(=N)c3cn(C)cn3)cc2OC(C)C)o1
selectivity ratio [1]: 1.6
IC50 [2]: 108 nM
selectivity ratio [3]: 74.1
IC50 [4]: 54 nM
selectivity ratio [5]: 148
IC50 [10]: 8000 nM
IC50 [6]: 18000 nM
selectivity ratio [7]: 0.44

CC(C)Oc1cc(NC(=N)c2ccn(C)n2)ccc1-c1ccc(-c2ccc(NC(=N)c3ccn(C)n3)cc2OC(C)C)o1
selectivity ratio [1]: 1.89
IC50 [2]: 436 nM
selectivity ratio [3]: 3.21
IC50 [4]: 70 nM
selectivity ratio [5]: 20
IC50 [10]: 1400 nM
IC50 [6]: 6100 nM
selectivity ratio [7]: 0.23

O=C(Cn1ccnc1[N+](=O)[O-])NCc1ccccc1 [BENZNIDAZOLE]
IC50 [10]: > 150000 nM
IC50 [6]: 1870 nM
selectivity ratio [7]: > 80
